Data: ChEMBL document CHEMBL5376013, “Design, synthesis and biological evaluation of novel morpholinopyrimidine-5-carbonitrile derivatives as dual PI3K/mTOR inhibitors” (RSC Med Chem, 2024)

What was measured:
Assay type in all cases: functional
Details in all cases: read-out: GI
A549 = assay: Antitumor activity against human A549 cells assessed as growth inhibition at 10 uM relative to control
How it was run: (§1)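 After drug addition, plates were incubated 48 h at 37 °C under 5% CO2. Adherent cells were fixed with cold TCA (10% final, 60 min, 4 °C) and suspension cells with 16% final TCA. Staining used 0.4% SRB in 1% acetic acid, solubilized in 10 mM trizma, read at A515. Percent growth was calculated from time-zero, control and treated absorbances.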

MDA-MB-231 = assay: Antitumor activity against human MDA-MB-231 cells assessed as growth inhibition at 10 uM relative to control; how it was run: as §1
HCT-116 = assay: Antitumor activity against human HCT-116 cells assessed as growth inhibition at 10 uM relative to control; how it was run: as §1
SW-620 = assay: Antitumor activity against human SW-620 cells assessed as growth inhibition at 10 uM relative to control
How it was run: (§2)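 Drug exposure 48 h at 37 °C, 5% CO2. Adherent cells fixed with cold TCA (10% final), suspension cells with TCA (16% final). Stained with 0.4% SRB in 1% acetic acid, dissolved in 10 mM Tris, A515. Growth relative to time-zero and untreated control.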

786-0 = assay: Antitumor activity against human 786-0 cells assessed as growth inhibition at 10 uM relative to control; how it was run: as §1
HCC 2998 = assay: Antitumor activity against human HCC 2998 cells assessed as growth inhibition at 10 uM relative to control; how it was run: as §1
MDA-MB-468 = assay: Antitumor activity against human MDA-MB-468 cells assessed as growth inhibition at 10 uM relative to control; how it was run: as §1
T47D = assay: Antitumor activity against human T47D cells assessed as growth inhibition at 10 uM relative to control; how it was run: as §2
SK-MEL-2 = assay: Antitumor activity against human SK-MEL-2 cells assessed as growth inhibition at 10 uM relative to control; how it was run: as §1
SN12C = assay: Antitumor activity against human SN12C cells assessed as growth inhibition at 10 uM relative to control; how it was run: as §2
K562 = assay: Antitumor activity against human K562 cells assessed as growth inhibition at 10 uM relative to control; how it was run: as §1
EKVX = assay: Antitumor activity against human EKVX cells assessed as growth inhibition at 10 uM relative to control; how it was run: as §1
OVCAR-8 = assay: Antitumor activity against human OVCAR-8 cells assessed as growth inhibition at 10 uM relative to control; how it was run: as §1
SNB-75 = assay: Antitumor activity against human SNB-75 cells assessed as growth inhibition at 10 uM relative to control; how it was run: as §2
RXF 393 = assay: Antitumor activity against human RXF 393 cells assessed as growth inhibition at 10 uM relative to control; how it was run: as §1
Malme-3M = assay: Antitumor activity against human Malme-3M cells assessed as growth inhibition at 10 uM relative to control; how it was run: as §1
U-251 = assay: Antitumor activity against human U-251 cells assessed as growth inhibition at 10 uM relative to control; how it was run: as §2
NCI-H23 = assay: Antitumor activity against human NCI-H23 cells assessed as growth inhibition at 10 uM relative to control; how it was run: as §1
MOLT-4 = assay: Antitumor activity against human MOLT-4 cells assessed as growth inhibition at 10 uM relative to control; how it was run: as §1
NCI-H226 = assay: Antitumor activity against human NCI-H226 cells assessed as growth inhibition at 10 uM relative to control; how it was run: as §1
SNB-19 = assay: Antitumor activity against human SNB-19 cells assessed as growth inhibition at 10 uM relative to control; how it was run: as §2
HCT-15 = assay: Antitumor activity against human HCT-15 cells assessed as growth inhibition at 10 uM relative to control; how it was run: as §1
SK-MEL-28 = assay: Antitumor activity against human SK-MEL-28 cells assessed as growth inhibition at 10 uM relative to control; how it was run: as §2
OVCAR-5 = assay: Antitumor activity against human OVCAR-5 cells assessed as growth inhibition at 10 uM relative to control; how it was run: as §1
SR = assay: Antitumor activity against human SR cells assessed as growth inhibition at 10 uM relative to control; how it was run: as §2
SK-MEL-5 = assay: Antitumor activity against human SK-MEL-5 cells assessed as growth inhibition at 10 uM relative to control; how it was run: as §2
MDA-MB-435 = assay: Antitumor activity against human MDA-MB-435 cells assessed as growth inhibition at 10 uM relative to control; how it was run: as §1
IGROV-1 = assay: Antitumor activity against human IGROV-1 cells assessed as growth inhibition at 10 uM relative to control; how it was run: as §1
OVCAR-3 = assay: Antitumor activity against human OVCAR-3 cells assessed as growth inhibition at 10 uM relative to control; how it was run: as §1
RPMI-8226 = assay: Antitumor activity against human RPMI-8226 cells assessed as growth inhibition at 10 uM relative to control; how it was run: as §1
KM12 = assay: Antitumor activity against human KM12 cells assessed as growth inhibition at 10 uM relative to control; how it was run: as §1
SF-539 = assay: Antitumor activity against human SF-539 cells assessed as growth inhibition at 10 uM relative to control; how it was run: as §1
HOP-62 = assay: Antitumor activity against human HOP-62 cells assessed as growth inhibition at 10 uM relative to control; how it was run: as §1
NCI-H460 = assay: Antitumor activity against human NCI-H460 cells assessed as growth inhibition at 10 uM relative to control; how it was run: as §1
BT-549 = assay: Antitumor activity against human BT-549 cells assessed as growth inhibition at 10 uM relative to control; how it was run: as §1
NCI-H522 = assay: Antitumor activity against human NCI-H522 cells assessed as growth inhibition at 10 uM relative to control; how it was run: as §1
CCRF-CEM = assay: Antitumor activity against human CCRF-CEM cells assessed as growth inhibition at 10 uM relative to control; how it was run: as §1
NCI-H322M = assay: Antitumor activity against human NCI-H322M cells assessed as growth inhibition at 10 uM relative to control; how it was run: as §1
HL-60 = assay: Antitumor activity against human HL-60 cells assessed as growth inhibition at 10 uM relative to control; how it was run: as §1
HT-29 = assay: Antitumor activity against human HT-29 cells assessed as growth inhibition at 10 uM relative to control; how it was run: as §1
CAKI-1 = assay: Antitumor activity against human CAKI-1 cells assessed as growth inhibition at 10 uM relative to control; how it was run: as §1
Hs-578T = assay: Antitumor activity against human Hs-578T cells assessed as growth inhibition at 10 uM relative to control; how it was run: as §1
COLO 205 = assay: Antitumor activity against human COLO 205 cells assessed as growth inhibition at 10 uM relative to control; how it was run: as §1
LOX IMVI = assay: Antitumor activity against human LOX IMVI cells assessed as growth inhibition at 10 uM relative to control; how it was run: as §1
UO-31 = assay: Antitumor activity against human UO-31 cells assessed as growth inhibition at 10 uM relative to control; how it was run: as §2
MCF7 = assay: Antitumor activity against human MCF7 cells assessed as growth inhibition at 10 uM relative to control; how it was run: as §1

Measured: inhibition of growth at 10 µM

N#Cc1c(-c2ccc(Cl)cc2)nc(NN2C(=O)CCC2=O)nc1N1CCOCC1
12.5%: UO-31
16%: NCI-H522
33.9%: SNB-75
1%: MCF7
< 1%: all other assays above

CSc1nc(Cl)c(C#N)c(-c2ccc(Cl)cc2)n1
27.6%: MOLT-4
58.5%: SR
11.2%: BT-549
44.5%: K562
1%: MCF7
26.8%: SNB-75
26.1%: CCRF-CEM
< 1%: all other assays above
